Laboratory results published in ChEMBL document CHEMBL1240328, “Selective compounds define Hsp90 as a major inhibitor of apoptosis in small-cell lung cancer” (Nat Chem Biol, 2007).
Calls of active or inactive are those of the source. The rule behind the calls is not given here.

Experiments:
[1] = target: Heat shock protein HSP 90-beta (Homo sapiens) (UniProt P08238); assay: Inhibition of HSP90-mediated antiapoptotic activity in human NCI-N417 cells assessed as subG1 accumulation at 25 uM after 72 hrs by propidium iodide staining-based flow cytometry; assay type: cell-based; conditions: NCI-H417
In short: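 Asynchronously growing cells were treated with compound, stained with propidium iodide and analysed by flow cytometry. The read-out was the percentage of cells with sub-G1 DNA content.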

[2] = target: Heat shock protein HSP 90-beta (Homo sapiens) (UniProt P08238); assay: Inhibition of HSP90-mediated antiapoptotic activity in human NCI-H526 cells assessed as release of Apaf-1 from chaperon complex at 20 uM after 1 hr by Western blot analysis; assay type: cell-based
In short: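 NCI-H526 cells treated with 20 µM for the indicated times. Complexes immunoprecipitated with Apaf-1 or caspase-9 antibodies, with control IgG alongside. Co-precipitated proteins identified by western blot.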

[3] = target: Heat shock protein HSP 90-beta (Homo sapiens) (UniProt P08238); assay: Inhibition of HSP90-mediated antiapoptotic activity in human NCI-H526 cells assessed as increased association between caspase-9 and Apaf-1 at 20 uM after 1 hr by Western blot analysis
[4] = target: Heat shock protein HSP 90-beta (Homo sapiens) (UniProt P08238); assay: Inhibition of HSP90-mediated antiapoptotic activity in human NCI-H526 cells assessed as induction of caspase-2 cleavage at 10 uM after 24 hrs by Western blot analysis; assay type: cell-based
In short: (§1)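 NCI-H526 cells at 60–70% confluence were exposed to drug or DMSO for 24 h. Lysed in 50 mM Tris pH 7.4, 150 mM NaCl, 1% NP-40, with protein measured by BCA. 20–100 µg run on SDS-PAGE and blotted to nitrocellulose. Probed with cleaved-protein antibodies and peroxidase secondary at 1:5,000, with β-actin as loading control.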

[5] = target: Heat shock protein HSP 90-beta (Homo sapiens) (UniProt P08238); assay: Inhibition of HSP90-mediated antiapoptotic activity in human NCI-H526 cells assessed as subG1 accumulation at 2.5 uM after 72 hrs by propidium iodide staining-based flow cytometry; assay type: cell-based
In short: (§2)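 SCLC cells treated for 72 h with graded doses. Mitochondrial membrane potential read by flow cytometry after JC-1 staining, with green-only emission indicating depolarization. Sub-G1 DNA content read after propidium iodide staining. CCCP used as positive control. n = 3 repeat experiments.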

[6] = target: Heat shock protein HSP 90-beta (Homo sapiens) (UniProt P08238); assay: Inhibition of HSP90-mediated antiapoptotic activity in human NCI-H69 cells assessed as increase in apoptotic cell population at 0.2 to 1 uM after 72 hrs by FACS analysis relative to control; assay type: cell-based
[7] = target: Heat shock protein HSP 90-beta (Homo sapiens) (UniProt P08238); assay: Inhibition of HSP90-mediated antiapoptotic activity in human NCI-H526 cells assessed as mitochondrial membrane depolarization at 10 uM after 72 hrs by JC-1 staining-based flow cytometry in presence of broad-spectrum caspase inhibitor Boc-D-FMK; assay type: cell-based
In short: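 NCI-H526 cells pretreated for 3 h with Boc-D-FMK (100 µM), then exposed to 10 µM for 72 h. Flow cytometry after JC-1 staining for mitochondrial potential and after propidium iodide staining for DNA content. n = 3.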

[8] = target: Heat shock protein HSP 90-beta (Homo sapiens) (UniProt P08238); assay: Inhibition of HSP90-mediated antiapoptotic activity in human NCI-H526 cells assessed as subG1 accumulation at 5 uM after 72 hrs by propidium iodide staining-based flow cytometry; assay type: cell-based; in short: as §2
NCI-H526 = assay: Inhibition of HSP70-mediated antiapoptotic activity in human NCI-H526 cells assessed as induction of caspase-3 cleavage after 24 hrs by Western blot analysis; assay type: cell-based
In short: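 NCI-H526 cells were treated for 24 h. PARP and caspase-3 cleavage were read by western blot of lysates in Tris/NaCl/NP-40 buffer. Apaf-1 complexes were immunoprecipitated with Apaf-1 antibody, using control IgG, then blotted.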

[9] = target: Heat shock protein HSP 90-beta (Homo sapiens) (UniProt P08238); assay: Inhibition of HSP90-mediated antiapoptotic activity in human SKBR3 cells assessed as induction of caspase-3 cleavage at 20 uM after 24 hrs by Western blot analysis; assay type: cell-based; conditions: SK-BR-3
In short: (§3)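 SKBr3 cells at 60–70% confluence were exposed to drug or DMSO vehicle. Lysis was in 50 mM Tris pH 7.4, 150 mM NaCl, 1% NP-40, with protein measured by BCA. Lysates of 20–100 µg were run on SDS-PAGE, blotted to nitrocellulose, probed with primary antibodies and detected with a peroxidase-conjugated secondary (1:5,000). Loading was checked with β-actin or PI(3)K p85.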

[10] = target: Heat shock protein HSP 90-beta (Homo sapiens) (UniProt P08238); assay: Inhibition of HSP90-mediated antiapoptotic activity in human NCI-H526 cells assessed as induction of PARP cleavage at 10 uM after 24 hrs by Western blot analysis; assay type: cell-based; in short: as §1
[11] = target: Heat shock protein HSP 90-beta (Homo sapiens) (UniProt P08238); assay: Inhibition of HSP90-mediated antiapoptotic activity in human NCI-H526 cells assessed as disruption of protein-Apaf-1 complex at 50 uM after 24 hrs by Western blot analysis; assay type: cell-based
In short: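 NCI-H526 cells treated for 24 h with vehicle or inhibitors (20 µM or 50 µM). Proteins isolated with Apaf-1-specific antibody and whole lysates analysed by western blot. n = 3.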

[12] = target: Heat shock protein HSP 90-beta (Homo sapiens) (UniProt P08238); assay: Inhibition of HSP90-mediated antiapoptotic activity in human NCI-H526 cells assessed as induction of caspase-3 cleavage at 10 uM after 72 hrs by fluorescence assay in presence of caspase-9 inhibitor Z-LEHD-FMK; assay type: cell-based
[13] = target: Heat shock protein HSP 90-beta (Homo sapiens) (UniProt P08238); assay: Inhibition of HSP90-mediated antiapoptotic activity in human MCF7 cells assessed as induction of cell growth arrest at 50 uM after 24 hrs by propidium iodide staining-based flow cytometry
[14] = target: Heat shock protein HSP 90-beta (Homo sapiens) (UniProt P08238); assay: Inhibition of HSP90-mediated antiapoptotic activity in human NCI-H187 cells assessed as subG1 accumulation at 15 uM after 72 hrs by propidium iodide staining-based flow cytometry; assay type: cell-based; in short: as §2
[15] = target: Heat shock protein HSP 90-beta (Homo sapiens) (UniProt P08238); assay: Inhibition of HSP90-mediated antiapoptotic activity in human NCI-H526 cells assessed as increase in caspase-3 activity at 10 uM after 24 hrs by Western blot analysis; assay type: cell-based
[16] = target: Heat shock protein HSP 90-beta (Homo sapiens) (UniProt P08238); assay: Inhibition of HSP90-mediated antiapoptotic activity in human SKBR3 cells assessed as induction of caspase-3 cleavage at 50 uM after 24 hrs by Western blot analysis; assay type: cell-based; conditions: SK-BR-3; in short: as §3
[17] = target: Heat shock protein HSP 90-beta (Homo sapiens) (UniProt P08238); assay: Inhibition of HSP90-mediated antiapoptotic activity in human SKBR3 cells assessed as induction of cell growth arrest at 100 uM after 24 hrs by propidium iodide staining-based flow cytometry; conditions: SK-BR-3
SK-BR-3 = assay: Inhibition of HSP70-mediated antiapoptotic activity in human SKBR3 cells assessed as induction of cell growth arrest after 72 hrs by propidium iodide staining-based flow cytometry
[18] = target: Heat shock protein HSP 90-beta (Homo sapiens) (UniProt P08238); assay: Inhibition of HSP90-mediated antiapoptotic activity in human NCI-H526 cells assessed as induction of Akt degradation at 10 uM after 24 hrs by Western blot analysis; assay type: cell-based
[19] = target: Heat shock protein HSP 90-beta (Homo sapiens) (UniProt P08238); assay: Inhibition of HSP90-mediated antiapoptotic activity in human NCI-H526 cells assessed as subG1 accumulation at 15 uM after 72 hrs by propidium iodide staining-based flow cytometry; assay type: cell-based; in short: as §2
[20] = target: Heat shock protein HSP 90-beta (Homo sapiens) (UniProt P08238); assay: Inhibition of HSP90-mediated antiapoptotic activity in human NCI-H526 cells assessed as reduction in BAD phosphorylation at 20 uM after 24 hrs by Western blot analysis; assay type: cell-based
[21] = target: Heat shock protein HSP 90-beta (Homo sapiens) (UniProt P08238); assay: Inhibition of HSP90-mediated antiapoptotic activity in human NCI-H526 cells assessed as induction of Akt degradation at 20 uM after 24 hrs by Western blot analysis; assay type: cell-based
[22] = target: Heat shock protein HSP 90-beta (Homo sapiens) (UniProt P08238); assay: Inhibition of HSP90-mediated antiapoptotic activity in human NCI-H526 cells assessed as reduction in BAD phosphorylation at 10 uM after 24 hrs by Western blot analysis; assay type: cell-based

Chain of Heat shock protein HSP 90-beta (Homo sapiens) (P08238 whole entry): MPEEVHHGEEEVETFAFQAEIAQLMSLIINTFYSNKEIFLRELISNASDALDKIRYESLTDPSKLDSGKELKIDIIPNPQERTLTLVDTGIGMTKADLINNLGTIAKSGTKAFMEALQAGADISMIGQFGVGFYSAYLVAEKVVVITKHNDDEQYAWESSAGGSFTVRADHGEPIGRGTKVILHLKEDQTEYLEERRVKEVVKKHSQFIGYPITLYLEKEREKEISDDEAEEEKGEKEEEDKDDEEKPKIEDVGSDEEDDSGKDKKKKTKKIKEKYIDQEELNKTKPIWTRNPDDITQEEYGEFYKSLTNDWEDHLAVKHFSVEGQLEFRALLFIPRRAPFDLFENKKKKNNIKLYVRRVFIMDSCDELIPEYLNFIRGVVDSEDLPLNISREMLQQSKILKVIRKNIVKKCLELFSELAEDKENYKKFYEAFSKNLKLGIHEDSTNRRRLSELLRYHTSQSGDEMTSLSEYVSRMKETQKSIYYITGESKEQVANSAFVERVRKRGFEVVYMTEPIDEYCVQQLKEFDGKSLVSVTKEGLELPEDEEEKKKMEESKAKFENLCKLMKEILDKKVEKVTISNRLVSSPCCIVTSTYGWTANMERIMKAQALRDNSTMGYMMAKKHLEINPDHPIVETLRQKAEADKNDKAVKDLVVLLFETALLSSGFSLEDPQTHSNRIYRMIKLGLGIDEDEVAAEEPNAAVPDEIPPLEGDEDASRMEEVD

Activity [1]: inactive | Activity [2]: inactive | Activity [3]: inactive | Activity [4]: inactive | Activity [5]: inactive | Activity [6]: inactive | Activity [7]: inactive | Activity [8]: inactive | Activity [9]: inactive | Activity [10]: inactive | Activity [11]: inactive | Activity [12]: inactive | Activity [13]: inactive | Activity [14]: inactive | Activity [15]: inactive | Activity [16]: inactive | Activity [17]: Active | Activity [18]: inactive | Activity [19]: inactive | Activity [20]: inactive | Activity [21]: inactive | Activity [22]: inactive
Structure (SMILES): O=CN1CC/C(=C/c2ccc3c(c2)OCO3)C1=O
inhibition (NCI-H526): inactive | inhibition (SK-BR-3): Active
